Results taken from ChEMBL document CHEMBL5303300, “EUbOPEN Chemogenomics Library - Multiplex” (2023).
Several values for one entry are separate records, joined by “and”; a condition that tells them apart may be missing. Identical values can stand only once.

System: HEK-293T
Assay: Multiplex assay against HEK293T
Assay type: toxicity, cell-based
Conditions: human, number of replicates 2
Procedure, shortened: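 Phenotypes for tubulin, mitochondrial mass and membrane permeability are expressed as per cents of healthy-nucleus cells. Cells were stained live at seeding with Hoechst33342, BioTracker Green Microtubule Cytoskeleton Dye, MitoTracker Red and Annexin V Alexa Fluor 680, then imaged after compound addition on a CQ1 microscope at 37°C and 5% CO2. Machine-learning gating in CellPathfinder separated Hoechst high-intensity objects from normal cells, divided normal cells by nuclear state (healthy, pyknosed, fragmented) and divided pyknosed cells into mitotic or apoptotic.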

[1] = 12 h, 1 µM, compound concentration 1 uM
[2] = 12 h, 10 µM, compound concentration 10 uM
[3] = 24 h, 1 µM, compound concentration 1 uM
[4] = 24 h, 10 µM, compound concentration 10 uM
[5] = 48 h, 1 µM, compound concentration 1 uM
[6] = 48 h, 10 µM, compound concentration 10 uM

In the case of `COCCNC1CCC(Nc2cc(-c3csc(NCC4(C#N)CCOCC4)n3)c(Cl)cn2)CC1` (stereo unspecified), the “Population Apoptotic (%)” value [1] is reported as 38% and 65%, the “Population Fragmented Nuclei (%)” value [1] is reported as 4% and 2% and the “Population Healthy Nuclei (%)” value [1] is reported as 81% and 83%. The “Population Hoechst High Intensity Objects (%)” value [1] was 7% and 9%, the “Population Membrane Permeable-Phenotype (%)” value [1] was 3% and 2% and the “Population Mitochondria Different-Phenotype (%)” value [1] was 50% and 51%. For the same compound, the “Population Mitotic Cells (%)” value [1] was 61% and 34%, the “Population Normal (%)” value [1] was 92% and 90% and the “Population Pyknosed Nuclei (%)” value [1] was 13% and 14%. For the same compound, the “Population Tubulin-Different-Phenotype (%)” value [1] was 76% and 80%, the “Total Cell Count” value [1] was 472 and 403 and the “Population Apoptotic (%)” value [2] was 74% and 66%. The “Population Fragmented Nuclei (%)” value [2] was 1% and 2%, the “Population Healthy Nuclei (%)” value [2] was 77% and 83% and the “Population Hoechst High Intensity Objects (%)” value [2] was 10% and 12%. The “Population Membrane Permeable-Phenotype (%)” value [2] was 2% and 3%, the “Population Mitochondria Different-Phenotype (%)” value [2] was 69% and 65% and the “Population Mitotic Cells (%)” value [2] was 25% and 33%. For the same compound, the “Population Normal (%)” value [2] was 89% and 87%, the “Population Pyknosed Nuclei (%)” value [2] was 20% and 14% and the “Population Tubulin-Different-Phenotype (%)” value [2] was 96% and 94%. For the same compound, the “Total Cell Count” value [2] was 313 and 412, the “Population Apoptotic (%)” value [3] was 48% and 66% and the “Population Fragmented Nuclei (%)” value [3] was 2% and 4%. The “Population Healthy Nuclei (%)” value [3] was 88% and 83%, the “Population Hoechst High Intensity Objects (%)” value [3] was 13% and 16% and the “Population Membrane Permeable-Phenotype (%)” value [3] was 1% and 2%. The “Population Mitochondria Different-Phenotype (%)” value [3] was 62% and 58%, the “Population Mitotic Cells (%)” value [3] was 51% and 33% and the “Population Normal (%)” value [3] was 86% and 83%. The “Population Pyknosed Nuclei (%)” value [3] was 8% and 12%, the “Population Tubulin-Different-Phenotype (%)” value [3] was 72% and 74% and the “Total Cell Count” value [3] was 431 and 359. For the same compound, the “Population Apoptotic (%)” value [4] was 91% and 67%, the “Population Fragmented Nuclei (%)” value [4] was 3% and the “Population Healthy Nuclei (%)” value [4] was 82% and 87%. For the same compound, the “Population Hoechst High Intensity Objects (%)” value [4] was 15% and 21%, the “Population Membrane Permeable-Phenotype (%)” value [4] was 2% and the “Population Mitochondria Different-Phenotype (%)” value [4] was 81% and 75%. The “Population Normal (%)” value [4] was 84% and 78%, the “Population Pyknosed Nuclei (%)” value [4] was 14% and 8% and the “Population Tubulin-Different-Phenotype (%)” value [4] was 93% and 92%. The “Total Cell Count” value [4] was 294 and 402, the “Population Apoptotic (%)” value [5] was 55% and 65% and the “Population Fragmented Nuclei (%)” value [5] was 1% and 5%. For the same compound, the “Population Healthy Nuclei (%)” value [5] was 91% and 84%, the “Population Hoechst High Intensity Objects (%)” value [5] was 14% and 17% and the “Population Membrane Permeable-Phenotype (%)” value [5] was 1% and 2%. For the same compound, the “Population Mitochondria Different-Phenotype (%)” value [5] was 71% and 68%, the “Population Mitotic Cells (%)” value [5] was 45% and 34% and the “Population Normal (%)” value [5] was 85% and 82%. For the same compound, the “Population Pyknosed Nuclei (%)” value [5] was 7% and 9%, the “Population Tubulin-Different-Phenotype (%)” value [5] was 75% and the “Total Cell Count” value [5] was 317 and 304. For the same compound, the “Population Apoptotic (%)” value [6] was 92% and 82%, the “Population Fragmented Nuclei (%)” value [6] was 1% and 4% and the “Population Healthy Nuclei (%)” value [6] was 78% and 85%. The “Population Hoechst High Intensity Objects (%)” value [6] was 13% and 22%, the “Population Membrane Permeable-Phenotype (%)” value [6] was 3% and 1% and the “Population Mitochondria Different-Phenotype (%)” value [6] was 85% and 82%. For the same compound, the “Population Mitotic Cells (%)” value [6] was 7% and 17%, the “Population Normal (%)” value [6] was 86% and 77% and the “Population Pyknosed Nuclei (%)” value [6] was 19% and 9%. The “Population Tubulin-Different-Phenotype (%)” value [6] was 95% and 90% and the “Total Cell Count” value [6] was 237 and 368.

`COc1ccc(-c2cc3c(C)nc(N)nc3n([C@H]3CC[C@H](OCCO)CC3)c2=O)cn1` [PF-04691502] was tested, and the “Population Apoptotic (%)” value [1] was 74% and 67%, the “Population Fragmented Nuclei (%)” value [1] was 3% and 2% and the “Population Healthy Nuclei (%)” value [1] was 86% and 87%. The “Population Hoechst High Intensity Objects (%)” value [1] was 12% and 13%, the “Population Membrane Permeable-Phenotype (%)” value [1] was 0% and 2% and the “Population Mitochondria Different-Phenotype (%)” value [1] was 36% and 56%. The “Population Mitotic Cells (%)” value [1] was 25% and 32%, the “Population Normal (%)” value [1] was 87% and 86% and the “Population Pyknosed Nuclei (%)” value [1] was 10%. The “Population Tubulin-Different-Phenotype (%)” value [1] was 60% and 67%, the “Total Cell Count” value [1] was 425 and 310 and the “Population Apoptotic (%)” value [2] was 73% and 71%. The “Population Fragmented Nuclei (%)” value [2] was 7% and 3%, the “Population Healthy Nuclei (%)” value [2] was 69% and 75% and the “Population Hoechst High Intensity Objects (%)” value [2] was 24% and 19%. The “Population Membrane Permeable-Phenotype (%)” value [2] was 1% and 5%, the “Population Mitochondria Different-Phenotype (%)” value [2] was 80% and 72% and the “Population Mitotic Cells (%)” value [2] was 26% and 28%. The “Population Normal (%)” value [2] was 75% and 80%, the “Population Pyknosed Nuclei (%)” value [2] was 23% and 21% and the “Population Tubulin-Different-Phenotype (%)” value [2] was 77% and 78%. The “Total Cell Count” value [2] was 170 and 187, the “Population Apoptotic (%)” value [3] was 71% and 78% and the “Population Fragmented Nuclei (%)” value [3] was 7%. For the same compound, the “Population Healthy Nuclei (%)” value [3] was 76% and 81%, the “Population Hoechst High Intensity Objects (%)” value [3] was 24% and 20% and the “Population Membrane Permeable-Phenotype (%)” value [3] was 1%. For the same compound, the “Population Mitochondria Different-Phenotype (%)” value [3] was 40% and 55%, the “Population Mitotic Cells (%)” value [3] was 28% and 21% and the “Population Normal (%)” value [3] was 75% and 79%. The “Population Pyknosed Nuclei (%)” value [3] was 16% and 10%, the “Population Tubulin-Different-Phenotype (%)” value [3] was 64% and 68% and the “Total Cell Count” value [3] was 314 and 266. The “Population Apoptotic (%)” value [4] was 66% and 60%, the “Population Fragmented Nuclei (%)” value [4] was 9% and 7% and the “Population Healthy Nuclei (%)” value [4] was 70% and 77%. The “Population Hoechst High Intensity Objects (%)” value [4] was 26% and 30%, the “Population Membrane Permeable-Phenotype (%)” value [4] was 2% and 0% and the “Population Mitochondria Different-Phenotype (%)” value [4] was 72% and 61%. For the same compound, the “Population Mitotic Cells (%)” value [4] was 33% and 40%, the “Population Normal (%)” value [4] was 73% and 69% and the “Population Pyknosed Nuclei (%)” value [4] was 20% and 14%. The “Population Tubulin-Different-Phenotype (%)” value [4] was 79% and 69%, the “Total Cell Count” value [4] was 163 and 192 and the “Population Apoptotic (%)” value [5] was 70% and 77%. The “Population Fragmented Nuclei (%)” value [5] was 9% and 10%, the “Population Healthy Nuclei (%)” value [5] was 69% and 65% and the “Population Hoechst High Intensity Objects (%)” value [5] was 28% and 27%. The “Population Membrane Permeable-Phenotype (%)” value [5] was 0% and 1%, the “Population Mitochondria Different-Phenotype (%)” value [5] was 42% and 44% and the “Population Mitotic Cells (%)” value [5] was 29% and 22%. The “Population Normal (%)” value [5] was 71% and 72%, the “Population Pyknosed Nuclei (%)” value [5] was 20% and 24% and the “Population Tubulin-Different-Phenotype (%)” value [5] was 69% and 75%. For the same compound, the “Total Cell Count” value [5] was 275 and 280, the “Population Apoptotic (%)” value [6] was 70% and 64% and the “Population Fragmented Nuclei (%)” value [6] was 14% and 18%. The “Population Healthy Nuclei (%)” value [6] was 74%, the “Population Hoechst High Intensity Objects (%)” value [6] was 31% and 28% and the “Population Membrane Permeable-Phenotype (%)” value [6] was 0% and 1%. The “Population Mitochondria Different-Phenotype (%)” value [6] was 40% and 27%, the “Population Mitotic Cells (%)” value [6] was 30% and 35% and the “Population Normal (%)” value [6] was 68% and 71%. For the same compound, the “Population Pyknosed Nuclei (%)” value [6] was 10% and 6%, the “Population Tubulin-Different-Phenotype (%)” value [6] was 61% and 50% and the “Total Cell Count” value [6] was 273 and 293.
